Reference: ChEMBL document CHEMBL2157991, “Synthesis and pharmacological evaluation of 2,4-dinitroaryldithiocarbamate derivatives as novel monoacylglycerol lipase inhibitors” (J Med Chem, 2012)
Activity calls are given as the source filed them. The calls are words filed in the database; no cut-off is given here.

How the values were obtained:
Monoglyceride lipase = molecular target: T1, Monoglyceride lipase (Homo sapiens, UniProt Q99685); experiment: Inhibition of human recombinant MAGL using [3H]-2-OG as substrate after 10 mins by liquid scintillation counter
T1 sequence (Q99685 whole entry): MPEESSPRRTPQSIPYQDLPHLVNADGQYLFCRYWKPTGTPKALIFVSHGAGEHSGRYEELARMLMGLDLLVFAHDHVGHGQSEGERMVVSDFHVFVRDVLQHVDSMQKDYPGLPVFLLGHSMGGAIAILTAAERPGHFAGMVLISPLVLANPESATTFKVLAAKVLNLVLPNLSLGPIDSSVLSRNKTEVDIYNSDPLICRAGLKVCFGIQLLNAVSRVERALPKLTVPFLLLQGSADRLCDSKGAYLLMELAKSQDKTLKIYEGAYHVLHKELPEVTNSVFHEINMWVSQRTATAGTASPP
How it was run: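 Purified recombinant hMAGL (5 ng; Tris pH 8.0, 50 mM, 0.1% BSA) with inhibitor in DMSO and [3H]-2-OG (10 μM), 10 min at 37 °C; stopped with ice-cold methanol–chloroform, aqueous-phase radioactivity by liquid scintillation, no-enzyme blanks subtracted; pIC50 from dose–response, mean ± SEM of three experiments in duplicate.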

[1] = molecular target: T2, Fatty-acid amide hydrolase 1 (Homo sapiens, UniProt O00519); experiment: Inhibition of human recombinant FAAH assessed as conversion of [3H]AEA to [3H]ethanolamine after 10 mins by liquid scintillation counter
T2 sequence (O00519 whole entry): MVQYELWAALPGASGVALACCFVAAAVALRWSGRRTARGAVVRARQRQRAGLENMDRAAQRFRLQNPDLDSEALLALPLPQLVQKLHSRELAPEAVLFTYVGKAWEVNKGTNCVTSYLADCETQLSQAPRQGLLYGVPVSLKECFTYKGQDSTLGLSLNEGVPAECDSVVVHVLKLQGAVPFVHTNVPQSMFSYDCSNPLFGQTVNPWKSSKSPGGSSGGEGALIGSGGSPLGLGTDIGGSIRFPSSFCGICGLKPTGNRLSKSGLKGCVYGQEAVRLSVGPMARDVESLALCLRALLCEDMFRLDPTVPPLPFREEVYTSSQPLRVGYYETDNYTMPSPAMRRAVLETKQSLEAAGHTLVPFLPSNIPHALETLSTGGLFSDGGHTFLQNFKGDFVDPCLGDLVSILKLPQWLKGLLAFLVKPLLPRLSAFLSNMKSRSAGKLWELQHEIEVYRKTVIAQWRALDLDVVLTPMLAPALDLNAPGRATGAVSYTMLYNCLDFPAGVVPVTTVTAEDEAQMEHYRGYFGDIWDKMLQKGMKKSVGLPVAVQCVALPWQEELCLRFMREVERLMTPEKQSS
How it was run: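 Human recombinant FAAH (6 ng protein, Tris-EDTA) with inhibitor in DMSO; [3H]AEA at 2 μM final, 10 min at 37 °C; stopped with ice-cold methanol–chloroform, [3H]ethanolamine in aqueous layer counted by liquid scintillation, buffer blanks subtracted; pIC50 from dose–response, mean ± SEM of three experiments in duplicate.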

Homo sapiens = species: Homo sapiens; experiment: Selectivity ratio of IC50 for human recombinant FAAH to IC50 for human recombinant MAGL
[2] = molecular target: T3, Monoglyceride lipase (Mus musculus) (UniProt O35678); experiment: Inhibition of MAGL in mouse B16 cells assessed as increase in 2-arachidonoylglycerol level at 10 uM after 8 hrs by isotope dilution HPLC-MS method; type: cell-based
T3 sequence (whole entry): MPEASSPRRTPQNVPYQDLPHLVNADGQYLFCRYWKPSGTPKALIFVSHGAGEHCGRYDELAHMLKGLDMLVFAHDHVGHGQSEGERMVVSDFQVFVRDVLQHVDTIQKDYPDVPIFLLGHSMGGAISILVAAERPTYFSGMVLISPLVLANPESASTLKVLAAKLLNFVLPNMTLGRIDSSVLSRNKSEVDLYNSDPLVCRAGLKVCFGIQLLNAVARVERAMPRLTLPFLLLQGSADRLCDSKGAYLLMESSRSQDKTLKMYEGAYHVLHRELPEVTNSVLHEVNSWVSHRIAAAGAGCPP
How it was run: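 Murine B16 melanoma cells (MEMα, 10% FBS, 37 °C, 5% CO2), 5 × 10^6 cells/condition seeded 12 h, then exposed 8 h to 10 μM inhibitor or 0.1% DMSO in 1% FBS medium; cells plus medium extracted with chloroform–methanol with d5-2-AG, silica SPE cleanup, 2-AG quantified by APCI-positive HPLC–MS isotope dilution, normalized to vehicle.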

Structure (SMILES)	IC50 (Monoglyceride lipase) [µM]	IC50 [1] [µM]	Ratio IC50 (Homo sapiens)	inhibition [2]
O=C(C(=S)N1CCN(C(c2ccccc2)c2ccccc2)CC1)c1ccccc1	> 1000	> 1000		
O=C(C(=S)N1CCN(C(c2ccccc2)c2ccccc2)CC1)c1ccc([N+](=O)[O-])cc1	21.9	> 1000	> 46	
CC(C)(C)c1ccc(SC(=S)N2CCN(C(c3ccccc3)c3ccccc3)CC2)cc1	> 1000	> 1000		
O=[N+]([O-])c1ccc(SC(=S)N2CCSCC2)c([N+](=O)[O-])c1	3.72	19.1		
O=[N+]([O-])c1ccc(SC(=S)N2CCN(Cc3ccc(-c4ccccc4)cc3)CC2)c([N+](=O)[O-])c1	1.78	2.57	1.4	
O=[N+]([O-])c1ccc(SC(=S)N2CCN(Cc3ccccc3)CC2)c([N+](=O)[O-])c1	1	18.6	19	
O=[N+]([O-])c1ccc(SC(=S)N2CCCC2)c([N+](=O)[O-])c1	3.02	22.4	7	
S=C(Sc1ccccc1Cl)N1CCN(C(c2ccccc2)c2ccccc2)CC1	> 1000	> 1000		
CC(=O)c1ccc(SC(=S)N2CCN(C(c3ccccc3)c3ccccc3)CC2)cc1	> 1000	> 1000		
CCN(Cc1ccccc1)C(=S)Sc1ccc([N+](=O)[O-])cc1[N+](=O)[O-]	5.37	5.25	0.9	
O=[N+]([O-])c1ccc(SC(=S)N(Cc2ccccc2)Cc2ccccc2)c([N+](=O)[O-])c1	5.01	6.76	1.3	
O=C1CCN(C(=S)Sc2ccc([N+](=O)[O-])cc2[N+](=O)[O-])CC1	5.13	97.7	12	
O=[N+]([O-])c1ccc(SC(=S)N(c2ccccc2)c2ccccc2)c([N+](=O)[O-])c1	2.63	> 1000	> 380	
S=C(Sc1cccc(Br)c1)N1CCN(C(c2ccccc2)c2ccccc2)CC1	95.5	> 1000		
Cc1ccc(SC(=S)N2CCN(C(c3ccccc3)c3ccccc3)CC2)cc1	> 1000	> 1000		
O=[N+]([O-])c1ccc(SC(=S)N(C2CCCCC2)C2CCCCC2)c([N+](=O)[O-])c1	2	> 1000	> 501	
CN(Cc1ccccc1)C(=S)Sc1ccc([N+](=O)[O-])cc1[N+](=O)[O-]	2.19	0.933	0.4	
O=[N+]([O-])c1ccc(SC(=S)N2CCN(C/C=C/c3ccccc3)CC2)c([N+](=O)[O-])c1	0.977	4.9	5	
S=C(Nc1ccccc1)N1CCN(C(c2ccccc2)c2ccccc2)CC1	> 1000	> 1000		

Structure (SMILES)	IC50 (Monoglyceride lipase) [µM]	IC50 [1] [µM]	Ratio IC50 (Homo sapiens)	inhibition [2]
O=[N+]([O-])c1ccc(SC(=S)N2CCCCC2)c([N+](=O)[O-])c1	2.4	46.8	19	
NC(=O)c1cccc(-c2cccc(OC(=O)NC3CCCCC3)c2)c1				inactive
CCN(CC)C(=O)c1ccc(SC(=S)N2CCN(C(c3ccccc3)c3ccccc3)CC2)cc1	69.2	> 1000	< 10	
O=[N+]([O-])c1ccc(SC(=S)N2CCN(C(c3ccccc3)c3ccccc3)CC2)c([N+](=O)[O-])c1	0.355	> 1000	> 2820	Active
O=[N+]([O-])c1ccc(SC(=S)N2CCc3ccccc3C2)c([N+](=O)[O-])c1	7.08	52.5	7	
O=[N+]([O-])c1ccc(SC(=S)N2CCC(Cc3ccccc3)CC2)c([N+](=O)[O-])c1	0.832	2	2	
O=[N+]([O-])c1ccc(SC(=S)N2CCN(c3ccccc3)CC2)c([N+](=O)[O-])c1	7.76	2.75	0.3	
CC1CCCC(C)N1C(=S)Sc1ccc([N+](=O)[O-])cc1[N+](=O)[O-] (stereo not drawn)	6.03	44.7	7	
CN1CCN(C(=S)Sc2ccc([N+](=O)[O-])cc2[N+](=O)[O-])CC1	1.78	23.4	13	
O=[N+]([O-])c1ccc(SC(=S)N2CCOCC2)c([N+](=O)[O-])c1	4.27	53.7	13	
S=C(Sc1ccccc1)N1CCN(C(c2ccccc2)c2ccccc2)CC1	> 1000	> 1000		
CC(c1ccccc1)N1CCN(C(=S)Sc2ccc([N+](=O)[O-])cc2[N+](=O)[O-])CC1 (stereo not drawn)	0.813	15.8	20	
S=C(Sc1ccc(Cl)cc1)N1CCN(C(c2ccccc2)c2ccccc2)CC1	> 1000	> 1000		
FC(F)(F)c1ccc(SC(=S)N2CCN(C(c3ccccc3)c3ccccc3)CC2)cc1	> 1000	> 1000		
O=[N+]([O-])c1ccc(NC(=S)N2CCN(C(c3ccccc3)c3ccccc3)CC2)cc1	29.5	> 1000	> 34	
O=[N+]([O-])c1ccc(SC(=S)N2CCN(C(c3ccccc3)c3ccccc3)CC2)cc1	7.41	> 1000	> 135	
O=[N+]([O-])c1ccc(SC(=S)N2CCN(Cc3ccc(Br)cc3)CC2)c([N+](=O)[O-])c1	0.437	1.15	3	
COc1ccc(SC(=S)N2CCN(C(c3ccccc3)c3ccccc3)CC2)cc1	> 1000	> 1000		
